Sampled rows, rich in hits. Any-hit rate of the full collection: about 2.2%.
APP transl inh – APP translation inhibition | SH-SY5Y APP 5'UTR-luciferase reporter, luminescence | inhibition, % at 2 µM | 0.82% of 190,000 active;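 active means inhibition above a set limit, derived from the sample mean plus 3 SD, cut at about 45% in these data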
Ba/F3 V617F tox – lowers viability of Ba/F3 cells expressing EpoR and JAK2V617F; ATP luminescence; inhibition, % at 5.6 µM; 1.1% of 220,000 active; AID 1446;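 active means inhibition above the campaign mean plus 3 SD over all tested compounds, cut at about 24% in these data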;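 further: cytokine-independent growth of Ba/F3 cells driven by EpoR plus mutant JAK2; 0% = DMSO-treated cells and 100% = JAK inhibitor I control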
b-catenin transl – beta-catenin nuclear translocation modulation | AID 1665 | nuclear translocation activity, % at 5 µM | 0.3% of 190,000 active | HeLa beta-catenin nuclear translocation, immunofluorescence imaging;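 active means nuclear translocation activity above 50% at 5 µM, with a well cell count of 50 or more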;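 further: per-cell ratio of nuclear to cytoplasmic median beta-catenin stain intensity; plate controls were DMSO negative control for no effect and GSK-3 inhibitor IX positive control for full effect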
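System: Human HeLa cells, endogenous beta-catenin | Compound dosing: 5 µM primary, 0.02–20 µM confirmation | Timing: 24 h compound exposure at 37°C, 5% CO2 | Measured by: Fluorescence imaging of beta-catenin antibody stain plus DAPI | Read-out basis: % activation of per-cell nuclear versus cytoplasmic median beta-catenin signal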
IEC-6 cytotox – kills IEC-6 intestinal cells in KLF5 counter-screen | IEC-6 cytotoxicity, luminescence viability | inhibition, % at 5 µM | 0.78% of 290,000 active; in the data active means inhibition above about 22%;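 further: 0% = plate median of test compound wells and 100% = cytotoxic reference compound wells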
BaF3 tox – reduces parental Ba/F3 cell viability, JAK2V617F counter-screen; CellTiter-Glo ATP luminescence; inhibition, % at 5.6 µM; 1.1% of 220,000 active; AID 1486;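 active means inhibition above a per-campaign cutoff, the mean inhibition of all tested compounds plus 3 SD, cut at about 27% in these data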;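 further: 0% = DMSO wells and 100% = JAK Inhibitor I control wells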
MT stabilize HCS – microtubule stabilization, imaging screen | HeLa tubulin immunostaining HCS, 24 h; share of cells brighter than vehicle mean+2SD | AID 2205 | 0.83% of 200,000 active | % tubulin-high responders, % at 10 µM;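 active means plate Z-score above 3 for both tubulin-high and condensed-nucleus cell shares, with cell loss under 80%, at 10 µM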;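 further: anti alpha tubulin signal scored within the nucleus-defined area of each cell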
* marks the source's active call; other numbers are inactive results; / = not tested or not shown.

SMILES | APP transl inh | Ba/F3 V617F tox | b-catenin transl | IEC-6 cytotox | BaF3 tox | MT stabilize HCS
COc1ccc2nc(N/C(N)=N/S(C)(=O)=O)nc(C)c2c1 | / | 1 | 3 | -3 | -2 | /
CCC(CC)c1nnc(NC(=O)c2cc(-c3ccccc3)nc3ccccc23)s1 | -2 | -5 | 0 | 1 | 1 | 4
O=c1c(Cl)c(NCCCO)cnn1-c1nc2ccccc2[nH]1 | -2 | 34* | 0 | 2 | 63* | 3
Cc1cccc(OCC(O)Cn2c(=N)n(CCN3CCCCC3)c3ccccc32)c1 (centres undefined) | -2 | 25* | -1 | 6 | 55* | 9
Cc1sc(NC(=O)CCCC(=O)O)c(C(N)=O)c1-c1ccccc1 | 49* | -1 | 1 | -2 | 5 | 1
COc1cccc(C(=O)Nn2cnnc2)c1OC | / | / | / | 4 | / | /
CC(C)C(=O)N1CCN(c2ccccc2NC(=O)c2ccco2)CC1 | / | / | / | 2 | / | /
CCC(NC(=S)NC1CCCCC1)c1ccccc1 (centres undefined) | / | / | / | 0 | / | /
C/C(=N\NC(=O)c1c(C)nc2ccccn12)c1ccccc1F | / | / | / | -4 | / | /
Cc1cccc(NC(=S)NC(NC(=O)c2ccco2)C(Cl)(Cl)Cl)c1 (centres undefined) | 58* | 2 | -7 | 2 | 1 | 4
CC(C)(CO)NCc1cccc(OCc2ccc(Cl)cc2)c1 | -12 | 3 | 0 | -8 | 4 | 5
Nc1nonc1C(=O)NCCNCc1cc(Br)ccc1OCc1ccccc1F | -4 | 24* | / | 12 | 51* | 4
CNc1ccc(Br)cc(C(=O)/C=C/c2cccc(Cl)c2Cl)c1=O | 42 | 0 | 1 | 0 | 9 | 9.9*
O=C(OCCN1C(=O)c2ccccc2C1=O)c1cc(S(=O)(=O)N2CCOCC2)ccc1Cl | 16 | -3 | -4 | -1 | 1 | 7
COc1cccc2sc(Nc3nnc(-c4ccccc4Cl)o3)nc12 | 85* | 82* | 6 | 3 | 85* | 10
Cc1ccc(N=Nc2c(N)[nH]n3c(=O)c4c(nc23)CCCC4)cc1 | 4 | -2 | 2 | -3 | 1 | 24*
Cc1cc2oc(=O)cc(CN3CCCCC3)c2cc1O | / | / | / | 3 | / | /
Cc1ccc(NC(=O)C2(c3ccc([N+](=O)[O-])cc3)CCCC2)cc1 | 0 | 2 | 2 | -1 | 50* | 5
Cc1cccc(Cc2c(C)nc3nc(SCC(=O)NCc4ccco4)nn3c2C)c1 | -5 | 1 | 1 | -4 | 0 | 20*
CC(=O)Cc1nsc(NC(=O)c2ccc(-c3cc(Cl)ccc3Cl)o2)n1 | -17 | 0 | 132* | 2 | 7 | 26*
CCN(CC)CCCNC(=O)c1cc2c(-c3ccc(Cl)cc3)nn(C)c2s1 | -3 | 7 | / | 14 | 29* | 4
Cc1ccc(-n2ncc3c(=O)[nH]c(SC(C)C)nc32)cc1 | -11 | 1 | -2 | 8 | 2 | 6
c1cnc2ccc(C(c3nnnn3C3CCCCC3)N3CCN(C4CCCCC4)CC3)cc2c1 (centres undefined) | 9 | 37* | / | -6 | 33* | 3
Cc1c(NC(=O)C(C)OC(=O)c2cc(Cl)ccc2O)c(=O)n(-c2ccccc2)n1C (centres undefined) | / | / | / | -4 | / | /
COc1ccccc1-[n+]1c(C)cc(/C=C2\Sc3ccccc3N2C)cc1C | / | 99* | 14 | 1 | 96* | /
SMILES | APP transl inh | Ba/F3 V617F tox | b-catenin transl | IEC-6 cytotox | BaF3 tox | MT stabilize HCS
COc1cc(C(=O)c2cocc2C(=O)c2ccc3c(c2)OCO3)cc(OC)c1OC | / | 71* | 1 | 77* | 78* | /
COc1ccc(C(=O)Nc2cc(C)nn2-c2cccc(F)c2)cc1OC | / | / | / | 2 | / | /
CC(C)(C)CC(C)(C)NC(=O)/C=C/C(=O)O | / | -2 | 0 | -5 | -3 | /
CCOc1ccc2[nH]c(=O)c(CN(Cc3ccc(F)cc3)C(=O)c3ccco3)cc2c1 | -10 | 1 | -4 | 4 | 9 | 47*
CCOc1ncccc1C(=O)NCc1ccc(OC)cc1 | / | 4 | 24 | 6 | 9 | 36*
CCCCCOc1ccc(C(C)(O)C(CN2CCOCC2)c2ccccc2)cc1 (centres undefined) | / | / | / | 8 | / | /

Bioassay records deposited in PubChem BioAssay by several laboratories.
